Results on 42 compounds are retold here after ChEMBL document CHEMBL1629536, “Incorporation of piperazino functionality into 1,3-disubstituted urea as the tertiary pharmacophore affording potent inhibitors of soluble epoxide hydrolase with improved pharmacokinetic properties” (J Med Chem, 2010).

Converted amounts (≈) assume the structure as drawn.

Series [1] concerns the target T1, Bifunctional epoxide hydrolase 2 (Homo sapiens, UniProt P34913).
T1 sequence (P34913 whole entry): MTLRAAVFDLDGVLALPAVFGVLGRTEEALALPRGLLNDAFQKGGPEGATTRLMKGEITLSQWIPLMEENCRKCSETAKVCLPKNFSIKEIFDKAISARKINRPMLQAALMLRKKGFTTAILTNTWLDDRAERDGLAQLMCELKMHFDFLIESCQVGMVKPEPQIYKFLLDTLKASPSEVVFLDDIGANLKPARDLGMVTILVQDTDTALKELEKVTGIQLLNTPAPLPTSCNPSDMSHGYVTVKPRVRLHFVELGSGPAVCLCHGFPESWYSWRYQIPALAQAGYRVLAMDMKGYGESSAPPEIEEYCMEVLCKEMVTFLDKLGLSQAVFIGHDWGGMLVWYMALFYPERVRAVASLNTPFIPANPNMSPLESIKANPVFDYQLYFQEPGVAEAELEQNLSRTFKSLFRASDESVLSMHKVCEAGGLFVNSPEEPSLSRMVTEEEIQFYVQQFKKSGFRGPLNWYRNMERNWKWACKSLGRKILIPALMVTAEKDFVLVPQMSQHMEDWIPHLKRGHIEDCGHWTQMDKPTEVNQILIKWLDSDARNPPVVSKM
In words: Inhibition of human recombinant soluble epoxide hydrolase expressed in baculovirus expression system by fluorimetric assay.

Series [2] in a line: Solubility in sodium phosphate buffer at 0.1 M pH 7.4 at 25 degC. The series is classed as physicochemical.
The nature of series [3]: Tmax in mouse at 5 mg/kg, po. The note with it: in vivo. The series is classed as ADME, organism-based. The arrangement: dose 5 mg/kg, route oral.
The nature of series [4]: Cmax in mouse at 5 mg/kg, po. The series is classed as ADME, organism-based. The arrangement: dose 5 mg/kg, route oral. The note with it: in vivo.
Series [5] can be described thus: (§1) Half life in mouse at 5 mg/kg, po. The series is classed as ADME, organism-based. The arrangement: dose 5 mg/kg, route oral. Particulars: in vivo. An outline of the steps:
(§2)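 Mice dosed by oral gavage at 5 mg/kg in oleic oil triglyceride containing 3% EtOH. Tail-vein blood was sampled before dosing and at 30, 60, 90, 120, 240, 450, 600 and 1440 min, then centrifuged at 3000 rpm, 4°C, 10 min. Plasma was analysed by LC/MS/MS. AUC and t1/2 came from noncompartmental fitting of the concentration-time data.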

The nature of series [6]: AUC in mouse at 5 mg/kg, po. Particulars: plasma. The series is classed as ADME, organism-based. The arrangement: dose 5 mg/kg, route oral. In short, it runs like this: as §2
Series [7] deals with Mus musculus. The series is described as §1. The series is classed as ADME, organism-based. The arrangement: dose 5 mg/kg, route oral. Particulars: in vivo. In short, it runs like this:
as §2

What is called IC50 is the concentration that inhibits the measured activity by half. `CC(=O)N1CCN(CCCCOc2ccccc2NC(=O)NC23CC4CC(CC(C4)C2)C3)CC1`: in series [1], the IC50 was determined as 3.15 µM. For orientation: solubility means how much of the substance goes into solution per volume. Higher therefore signals a readily soluble substance. Turning to `CN1CCN(CCCOc2cccc(NC(=O)NC34CC5CC(CC(C5)C3)C4)c2)CC1`, the IC50 in series [1] came out at 0.0231 µM. The solubility in series [2] is 2.21 mg/mL (≈ 5180 µM).

On to `O=C(Nc1ccccc1OCCCN1CCNCC1)NC12CC3CC(CC(C3)C1)C2`, for which the IC50 in series [1] was 97.5 µM.

Consider `CN1CCN(CCCOc2ccccc2NC(=O)NC23CC4CC(CC(C4)C2)C3)CC1`, for which the IC50 in series [1] stood at 2.88 µM. Regarding `CC(=O)N1CCN(CCCOc2ccccc2NC(=O)NC23CC4CC(CC(C4)C2)C3)CC1`, the IC50 in series [1] was found to be 0.994 µM. For the same compound, in series [2], the solubility is 1.78 mg/mL (≈ 3920 µM). Turning to `O=C(Nc1cccc(OCCCN2CCNCC2)c1)NC12CC3CC(CC(C3)C1)C2`, the IC50 in series [1] was 0.0272 µM. The same compound displayed a solubility in series [2] of 0.81 mg/mL (≈ 1960 µM). As usually defined, the Tmax is the time from dosing to the highest level. One may read the Cmax as the peak of the concentration-time curve. Usually half-life stands for how long it takes for the measured level to halve. Lower therefore signals rapid decline. Usually AUC stands for the area under the concentration-time curve, a measure of exposure. A lower AUC goes with less exposure. Turning to `CC(=O)N1CCN(CCCOc2cccc(NC(=O)NC34CC5CC(CC(C5)C3)C4)c2)CC1`, the IC50 in series [1] was 0.0036 µM. Besides, in series [2], the solubility is 0.34 mg/mL (≈ 748 µM). For the same compound, in series [3], the Tmax is 0.5 h. Besides, in series [4], the concentration peaked (Cmax) at 0.032 µM. In series [5], this compound gave a half-life of 8 h. Moreover, the AUC in series [6] is 185 nM·h. Consider `O=C(Nc1ccc(OCCCN2CCNCC2)cc1)NC12CC3CC(CC(C3)C1)C2`, for which the IC50 in series [1] was 0.156 µM.

As for `CN1CCN(CCCOc2ccc(NC(=O)NC34CC5CC(CC(C5)C3)C4)cc2)CC1`, the IC50 in series [1] is 0.0179 µM. On to `CC(=O)N1CCN(CCCOc2ccc(NC(=O)NC34CC5CC(CC(C5)C3)C4)cc2)CC1`, for which the IC50 in series [1] was 0.0033 µM. The same compound registered a solubility in series [2] of 0.32 mg/mL (≈ 704 µM). Moreover, in series [3], the Tmax came to 0.5 h. For the same compound, the Cmax in series [4] is 0.112 µM. In series [5], this compound showed a half-life of 6 h. Moreover, the AUC in series [6] is 580 nM·h. Consider `O=C(Nc1ccccc1OCCCCN1CCNCC1)NC12CC3CC(CC(C3)C1)C2`, for which the IC50 in series [1] came to 72.8 µM.

In the case of `CN1CCN(CCCCOc2ccccc2NC(=O)NC23CC4CC(CC(C4)C2)C3)CC1`, the IC50 in series [1] came to 5.29 µM. On the same count and under the same terms, the value for `O=C(Nc1cccc(OCCCCN2CCNCC2)c1)NC12CC3CC(CC(C3)C1)C2` was 0.0148 µM. Still for that read-out and setting: the value for `CN1CCN(CCCCOc2cccc(NC(=O)NC34CC5CC(CC(C5)C3)C4)c2)CC1` was 0.0133 µM. As to `CC(=O)N1CCN(CCCCOc2cccc(NC(=O)NC34CC5CC(CC(C5)C3)C4)c2)CC1`, the IC50 in series [1] worked out at 0.0027 µM. Also, the solubility in series [2] is 1.82 mg/mL (≈ 3880 µM). Regarding `O=C(Nc1ccc(OCCCCN2CCNCC2)cc1)NC12CC3CC(CC(C3)C1)C2`, in series [1], the IC50 was 0.126 µM. Same read-out and setting: the value for `CN1CCN(CCCCOc2ccc(NC(=O)NC34CC5CC(CC(C5)C3)C4)cc2)CC1` was 0.0448 µM. With `CC(=O)N1CCN(CCCCOc2ccc(NC(=O)NC34CC5CC(CC(C5)C3)C4)cc2)CC1`, the half-maximal inhibitory concentration (IC50) in series [1] is 0.007 µM. For the same compound, in series [2], the solubility was 0.7 mg/mL (≈ 1490 µM). In addition, in series [3], the Tmax was 0.5 h. This compound showed a Cmax in series [4] of 0.084 µM. The half-life in series [5] was 14 h. Besides, in series [6], the AUC was 670 nM·h.

In the case of `O=C(Nc1cccc(OCCCC(=O)N2CCNCC2)c1)NC12CC3CC(CC(C3)C1)C2`, the IC50 in series [1] amounted to 0.0914 µM. Take `CC(C)(C)OC(=O)N1CCN(CCCCOc2cccc(NC(=O)NC34CC5CC(CC(C5)C3)C4)c2)CC1`: the IC50 in series [1] was 0.0071 µM. In addition, the solubility in series [2] came to 2.78 mg/mL (≈ 5280 µM). The Tmax in series [3] came out at 9 h. For the same compound, the concentration in series [4] peaked (Cmax) at 0.006 µM. Further, in series [5], the half-life was 59 h. The same compound had an AUC in series [6] of 85 nM·h. Regarding `CC(C)(C)OC(=O)N1CCN(C(=O)CCCOc2cccc(NC(=O)NC34CC5CC(CC(C5)C3)C4)c2)CC1`, the IC50 in series [1] stood at 0.0215 µM. Same read-out and setting: the value for `CC(=O)N1CCN(C(=O)CCCOc2cccc(NC(=O)NC34CC5CC(CC(C5)C3)C4)c2)CC1` was 0.0054 µM; that for `O=C(Nc1cccc(OCCN2CCNCC2)c1)NC12CC3CC(CC(C3)C1)C2` was 0.0671 µM. On the same count and under the same terms, the value for `O=C(Nc1cccc(OCCCCCN2CCNCC2)c1)NC12CC3CC(CC(C3)C1)C2` was 0.0138 µM. On the same count and under the same terms, next, `CN1CCN(CCOc2cccc(NC(=O)NC34CC5CC(CC(C5)C3)C4)c2)CC1`: 0.0078 µM; `CN1CCN(CCCCCOc2cccc(NC(=O)NC34CC5CC(CC(C5)C3)C4)c2)CC1`: 0.0115 µM. As for `CC(=O)N1CCN(CCCCCOc2cccc(NC(=O)NC34CC5CC(CC(C5)C3)C4)c2)CC1`, the IC50 in series [1] was found to be 0.0028 µM.

As to `CC(=O)N1CCN(CCOc2cccc(NC(=O)NC34CC5CC(CC(C5)C3)C4)c2)CC1`, the IC50 in series [1] worked out at 0.006 µM. Moreover, the solubility in series [2] worked out at 0.52 mg/mL (≈ 1180 µM). With `CC(C)(C)OC(=O)N1CCN(CCOc2cccc(NC(=O)NC34CC5CC(CC(C5)C3)C4)c2)CC1`, the IC50 in series [1] was 0.0028 µM.

In the case of `CC(C)(C)OC(=O)N1CCN(CCCCCOc2cccc(NC(=O)NC34CC5CC(CC(C5)C3)C4)c2)CC1`, the IC50 in series [1] amounted to 0.0117 µM. On to `CC(C)(C)OC(=O)N1CCN(CCCOc2cccc(NC(=O)NC34CC5CC(CC(C5)C3)C4)c2)CC1`, for which, in series [1], the IC50 came to 0.0029 µM. Besides, in series [2], the solubility turned out to be 0.54 mg/mL (≈ 1050 µM). Moreover, the Tmax in series [3] was 0.5 h. This compound also showed a Cmax in series [4] of 0.006 µM. Also, in series [5], the half-life is 23 h. The compound also gave an AUC in series [6] of 100 nM·h. On to `O=C(Nc1cccc(OCCCCN2CCN(C(=O)C(F)(F)F)CC2)c1)NC12CC3CC(CC(C3)C1)C2`, for which the IC50 in series [1] was 0.0018 µM. In the case of `O=C(Nc1cccc(OCCCCN2CCN(C(=O)CCl)CC2)c1)NC12CC3CC(CC(C3)C1)C2`, in series [1], the IC50 was 0.0014 µM. With `CS(=O)(=O)N1CCN(CCCCOc2cccc(NC(=O)NC34CC5CC(CC(C5)C3)C4)c2)CC1`, the IC50 in series [1] worked out at 0.001 µM. Further, the solubility in series [2] is 2.97 mg/mL (≈ 5880 µM). The Tmax in series [3] worked out at 0.5 h. The same compound yielded a Cmax in series [4] of 0.16 µM. Moreover, the half-life in series [5] was 3.5 h. The compound also gave an AUC in series [6] of 333 nM·h.

Regarding `COc1cc(C(=O)N2CCN(CCCCOc3cccc(NC(=O)NC45CC6CC(CC(C6)C4)C5)c3)CC2)cc(OC)c1OC`, in series [1], the IC50 is 0.0096 µM. Still for that read-out and setting: next, `O=C(Nc1cccc(OCCCCN2CCN(C(=O)c3ccc(C(F)(F)F)cc3)CC2)c1)NC12CC3CC(CC(C3)C1)C2`: 0.0136 µM; `Cc1ccc(S(=O)(=O)N2CCN(CCCCOc3cccc(NC(=O)NC45CC6CC(CC(C6)C4)C5)c3)CC2)cc1`: 0.0033 µM. Take `CC(C)(C)OC(=O)N1CCN(CCCOc2ccccc2NC(=O)NC23CC4CC(CC(C4)C2)C3)CC1`: in series [1], the IC50 turned out to be 0.0394 µM. The same measure, in the same setting: the value for `CC(C)(C)OC(=O)N1CCN(CCCCOc2ccccc2NC(=O)NC23CC4CC(CC(C4)C2)C3)CC1` was 0.0165 µM; that for `CC(C)(C)OC(=O)N1CCN(CCCOc2ccc(NC(=O)NC34CC5CC(CC(C5)C3)C4)cc2)CC1` was 0.0146 µM. The same measure, in the same setting: the value for `CC(C)(C)OC(=O)N1CCN(CCCCOc2ccc(NC(=O)NC34CC5CC(CC(C5)C3)C4)cc2)CC1` was 0.0201 µM. With `O=C(O)CCCCCCCCCCCNC(=O)NC12CC3CC(CC(C3)C1)C2`, in series [2], the solubility was less than 0.125 mg/mL. The compound further displayed a t1/2 in series [7] of 2.1 h. Moreover, the AUC in series [6] was 50 nM·h.
